ChEMBL document CHEMBL1828600, “Derivatives of pyrrolo[3,4-d]pyridazinone, a new class of analgesic agents” (Eur J Med Chem, 2011)
Active and inactive are the calls of the source.

Key:
[1] = Acute toxicity in ip dosed Albino-Swiss mouse; format: organism-based; conditions: in vivo
In short: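 Mice (20–24 g) given compound i.p. as 0.5% methylcellulose suspension, 10 ml/kg, in rising doses up to 2000 mg/kg; six animals per dose. Deaths counted at 24 h, general behaviour watched for 6 h. LD50 by Litchfield and Wilcoxon.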

Mus musculus [2] = experiment: Analgesic activity in Albino-Swiss mouse assessed as inhibition of heat-induced paw licking or jumping behavior administered as ip measured after 30 mins for 45 secs by Eddy and Leimbach's hot plate method; format: functional
In short: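 Compound i.p. in 0.5% methylcellulose suspension (10 ml/kg), groups of 6–8 mice. Placed on plate at 54–56 °C; latency to forepaw licking or jumping timed by stop-watch before and 30 min after dosing, 45 s cut-off. Latency prolongation compared statistically. Morphine 1, 3, 6 mg/kg and acetylsalicylic acid 100–400 mg/kg i.p. as references.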

Mus musculus [3] = species on record: Mus musculus; experiment: Ratio of acetylsalicylic acid ED50 to compound ED50 for analgesic activity in Albino-Swiss mouse assessed as protection against phenylbenzoquinone-induced writhing; format: functional
In short: (§1)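 Mice (groups of 6–8) dosed i.p. at 3.125–50 mg/kg as 0.5% methylcellulose suspension; 30 min later 0.02% phenylbenzoquinone (ethanol–water 5:95) 0.25 ml i.p. Writhes counted for 10 min starting 5 min after irritant. % effect versus control writhing count; ED50 with confidence limits by Litchfield and Wilcoxon.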

Mus musculus [4] = experiment: Analgesic activity in Albino-Swiss mouse assessed as protection against phenylbenzoquinone-induced writhing administered as ip 30 mins before phenylbenzoquinone challenge measured after 5 mins; format: functional; in short: as §1
Mus musculus [5] = experiment: Toxicity in ip dosed Albino-Swiss mouse assessed as decrease in locomotor activity at hot plate test ED50 after 1 hr; format: organism-based; parameters: scale not given: the % may be the effect or the level left; conditions: in vivo
In short: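 Mice (Albino-Swiss, 20–24 g) received compound i.p. as a 0.5% methylcellulose suspension (10 ml/kg). After 30 min, each mouse was put alone for a 30-min session in a circular photoresistor actometer (30 cm diameter, two photocells, impulse counter), which counted movements.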

Mus musculus [6] = species on record: Mus musculus; experiment: Ratio of morphine ED50 to compound ED50 for analgesic activity in Albino-Swiss mouse by Eddy and Leimbach's hot plate method; format: functional
Mu-type opioid receptor = Mu-type opioid receptor (Rattus norvegicus, UniProt P33535); experiment: Displacement of [3H]-dihydromorphine from mu opioid receptor in rat cerebral cortex by liquid scintillation counting; format: tissue-based
Chain of Mu-type opioid receptor (P33535 whole entry): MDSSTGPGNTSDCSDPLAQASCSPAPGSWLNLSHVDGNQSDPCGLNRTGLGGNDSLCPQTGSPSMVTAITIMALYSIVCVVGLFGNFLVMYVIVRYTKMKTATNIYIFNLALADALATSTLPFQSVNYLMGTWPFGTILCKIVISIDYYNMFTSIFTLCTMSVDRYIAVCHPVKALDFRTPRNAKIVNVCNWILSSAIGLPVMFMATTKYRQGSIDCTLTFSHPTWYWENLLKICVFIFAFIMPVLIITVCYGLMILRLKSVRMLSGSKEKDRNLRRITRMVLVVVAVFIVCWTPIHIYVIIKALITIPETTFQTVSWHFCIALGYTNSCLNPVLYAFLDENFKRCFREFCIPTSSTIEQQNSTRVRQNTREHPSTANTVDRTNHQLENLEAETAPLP
In short: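 Rat cerebral cortex homogenised in 50 mM Tris-HCl pH 7.6, washed by centrifugation at 48,000 × g, preincubated 30 min at 37 °C to remove endogenous opioids. Membranes incubated with 0.2 nM [3H]dihydromorphine and 7–8 compound concentrations (10^-11–10^-4 M); nonspecific binding with levallorphan. Filtration on GF/C, two washes, scintillation counting, duplicates. Result given as Ki.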

Mus musculus [7] = experiment: Analgesic activity in Albino-Swiss mouse assessed as inhibition of heat-induced paw licking or jumping behavior at 200 mg/kg, ip measured after 30 mins for 45 secs by Eddy and Leimbach's hot plate method; format: functional, organism-based; parameters: dose 200 mg/kg
In short: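 Albino-Swiss mice (20–24 g), groups of 6–8, dosed i.p. as a suspension in 0.5% methylcellulose (10 ml/kg). Each mouse was placed on a metal plate at 54–56 °C, and time to forepaw licking or jumping was stopwatch-timed before and 30 min after dosing, with a 45 s cut-off. Latency prolongation was compared by Student's t-test.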

| Structure (SMILES) | LD50 [1] | ED50 (Mus musculus [2]) | Ratio ED50 (Mus musculus [3]) | ED50 (Mus musculus [4]) | ED50 (Mus musculus [2]; 0.5 h) | Activity (Mus musculus [5]) | Ratio ED50 (Mus musculus [6]) | IC50 (Mu-type opioid receptor) | Ki (Mu-type opioid receptor) | inhibition (Mus musculus [7]) |
| --- | --- | --- | --- | --- | --- | --- | --- | --- | --- | --- |
| Cc1c2c(=O)[nH]n(CCN3CCN(c4ccccn4)CC3)c(=O)c2c(C)n1-c1ccccc1 | > 2000 mg/kg | inactive | 100 | 6.84 mg/kg | – | – | – | – | – | – |
| Cc1c2c(=O)[nH]n(CCN3CCN(C(c4ccccc4)c4ccccc4)CC3)c(=O)c2c(C)n1-c1ccccc1 | > 2000 mg/kg | inactive | 100 | 1.83 mg/kg | – | – | – | – | – | – |
| Cc1c2c(=O)[nH]n(CCN3CCN(C/C=C/c4ccccc4)CC3)c(=O)c2c(C)n1-c1ccccc1 | > 2000 mg/kg | inactive | 100 | 1.25 mg/kg | – | – | – | – | – | – |
| Cc1c2c(=O)[nH]n(CCN3CCN(c4ccccc4Cl)CC3)c(=O)c2c(C)n1-c1ccccc1 | > 2000 mg/kg | inactive | 100 | 3.77 mg/kg | – | – | – | – | – | – |
| COc1ccccc1N1CCN(CCn2[nH]c(=O)c3c(C)n(-c4ccccc4)c(C)c3c2=O)CC1 | > 2000 mg/kg | inactive | 100 | 8.02 mg/kg | – | – | – | – | – | – |
| CN1CC[C@]23c4c5ccc(O)c4O[C@H]2[C@@H](O)C=C[C@H]3[C@H]1C5 [MORPHINE] | – | – | – | 2.44 mg/kg | 3.5 mg/kg | – | – | – | – | – |
| Cc1ccc(Cl)cc1N1CCN(CCn2[nH]c(=O)c3c(C)n(-c4ccccc4)c(C)c3c2=O)CC1 | > 2000 mg/kg | – | 100 | 0.55 mg/kg | 10.3 mg/kg | 45% | 3 | 5.6 µM | 2.6 µM | – |
| Cc1c2c(OCCCN3CCN(c4ccccc4)CC3)nn(C)c(=O)c2c(C)n1-c1ccccc1 | 1420 mg/kg | inactive | – | 7.9 mg/kg | – | – | – | – | – | – |
| Cc1c2c(=O)[nH]n(CCN3CCN(Cc4ccccc4)CC3)c(=O)c2c(C)n1-c1ccccc1 | > 2000 mg/kg | inactive | 100 | 0.04 mg/kg | – | – | – | – | – | – |
| COc1ccccc1N1CCN(CCCOc2nn(C)c(=O)c3c(C)n(-c4ccccc4)c(C)c23)CC1 | > 2000 mg/kg | inactive | – | 11.2 mg/kg | – | – | – | – | – | – |
| C=CCN1CC[C@]23CCCC[C@H]2[C@H]1Cc1ccc(O)cc13 [LEVALLORPHAN] | – | – | – | – | – | – | – | 0.000634 µM | – | – |
| Cc1c2c(=O)[nH]n(CCN3CCN(c4ccccc4)CC3)c(=O)c2c(C)n1-c1ccccc1 | > 2000 mg/kg | inactive | 100 | 1.48 mg/kg | – | – | – | – | – | – |
| Cc1c2c(=O)[nH]n(CCN3CCN(c4cccc(C(F)(F)F)c4)CC3)c(=O)c2c(C)n1-c1ccccc1 | > 2000 mg/kg | – | 100 | 1.23 mg/kg | 15.9 mg/kg | 20% | 3 | – | – | – |
| Cc1c2c(=O)[nH]n(CCN3CCN(c4ccccc4F)CC3)c(=O)c2c(C)n1-c1ccccc1 | > 2000 mg/kg | – | 100 | 0.31 mg/kg | 15 mg/kg | 20% | 3 | 24.2 µM | 11.1 µM | – |
| CC(=O)Oc1ccccc1C(=O)O | – | – | – | – | – | – | – | – | – | inactive |
| Cc1c2c(=O)[nH]n(CCN3CCC(Cc4ccccc4)CC3)c(=O)c2c(C)n1-c1ccccc1 | > 2000 mg/kg | inactive | 100 | 1.91 mg/kg | – | – | – | – | – | – |
| Cc1c2c(=O)[nH]n(CCN3CCN(Cc4ccc5c(c4)OCO5)CC3)c(=O)c2c(C)n1-c1ccccc1 | > 2000 mg/kg | inactive | 100 | 1.92 mg/kg | – | – | – | – | – | – |
| COc1cccc(C2(O)CCCCC2CN(C)C)c1 (centres undefined) [TRAMADOL] | – | – | – | – | – | – | – | – | 2.4 µM | – |
